ChEMBL document CHEMBL4145462, “Nitrogen-containing ecdysteroid derivatives vs. multi-drug resistance in cancer: Preparation and antitumor activity of oximes, oxime ethers and a lactam” (Eur J Med Chem, 2018)

Columns and labels:
[1] = Synergistic cytotoxicity against mouse L5178 cells expressing human ABCB1 assessed as combination index at ED75 using 60:1 test compound to doxorubicin ratio after 48 hrs by MTT-based checkerboard microplate method; type: functional
Summary of the method: (§1)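 Checkerboard microplate combinations of compound with doxorubicin at constant molar ratios. 5 × 10^4 cells/well in McCoy's 5A, 48 h at 37°C, 5% CO2. MTT added to 0.5 mg/mL final for 4 h, SDS/HCl overnight, OD read at 540 and 630 nm. Combination indices derived per ratio for 50%, 75% and 90% growth inhibition by median-effect analysis.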

[2] = Synergistic cytotoxicity against mouse L5178 cells assessed as combination index at ED90 using 300:1 test compound to doxorubicin ratio after 48 hrs by MTT-based checkerboard microplate method; type: functional; summary of the method: as §1
MDA-MB-231 = experiment: Antiproliferative activity against human MDA-MB-231 cells after 72 hrs by MTT assay; type: functional, cell-based; settings: MDA-MB-231, 72 h
Summary of the method: (§2)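 Cells grown in MEM with 10% FCS, 1% non-essential amino acids and 1% penicillin-streptomycin. Seeded at 5000 cells/well, exposed to 0.1–30.0 µM compound for 72 h. MTT (5 mg/ml solution) was then added for 4 h, formazan dissolved in DMSO, and absorbance read at 545 nm. Cisplatin served as positive control. IC50 came from sigmoidal dose–response fits (log inhibitor vs normalized response, variable slope).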

[3] = Synergistic cytotoxicity against mouse L5178 cells assessed as combination index at ED90 using 37.5:1 test compound to doxorubicin ratio after 48 hrs by MTT-based checkerboard microplate method; type: functional; summary of the method: as §1
[4] = Synergistic cytotoxicity against mouse L5178 cells assessed as combination index at ED50 using 300:1 test compound to doxorubicin ratio after 48 hrs by MTT-based checkerboard microplate method; type: functional; summary of the method: as §1
[5] = Synergistic cytotoxicity against mouse L5178 cells expressing human ABCB1 assessed as combination index at ED90 using 60:1 test compound to doxorubicin ratio after 48 hrs by MTT-based checkerboard microplate method; type: functional; summary of the method: as §1
[6] = Synergistic cytotoxicity against mouse L5178 cells expressing human ABCB1 assessed as combination index at ED50 using 3.75:1 test compound to doxorubicin ratio after 48 hrs by MTT-based checkerboard microplate method; type: functional; summary of the method: as §1
[7] = Synergistic cytotoxicity against mouse L5178 cells expressing human ABCB1 assessed as combination index at ED75 using 7.5:1 test compound to doxorubicin ratio after 48 hrs by MTT-based checkerboard microplate method; type: functional; summary of the method: as §1
[8] = Synergistic cytotoxicity against mouse L5178 cells expressing human ABCB1 assessed as combination index at ED75 using 3.75:1 test compound to doxorubicin ratio after 48 hrs by MTT-based checkerboard microplate method; type: functional; summary of the method: as §1
[9] = Synergistic cytotoxicity against mouse L5178 cells assessed as combination index at ED50 using 75:1 test compound to doxorubicin ratio after 48 hrs by MTT-based checkerboard microplate method; type: functional; summary of the method: as §1
[10] = Cytotoxicity against mouse L5178 cells after 48 hrs by MTT assay; type: functional, cell-based; settings: L5178, 48 h
Summary of the method: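 Parental mouse lymphoma L5178 and the MDR line made by pHa MDR1/A retrovirus transfection, selected with 60 µg/L colchicine. Grown in McCoy's 5A with horse serum at 37°C, 5% CO2. 5 x 10^4 cells/well, serial compound dilutions, 48 h. MTT added to 0.5 mg/mL final for 4 h, then 10% SDS in 0.01 M HCl overnight, OD read at 540 and 630 nm. IC50 taken as median cytotoxic activity (Dm) from control lanes of checkerboard plates, n=2.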

[11] = Synergistic cytotoxicity against mouse L5178 cells assessed as combination index at ED90 using 600:1 test compound to doxorubicin ratio after 48 hrs by MTT-based checkerboard microplate method; type: functional; summary of the method: as §1
[12] = Synergistic cytotoxicity against mouse L5178 cells expressing human ABCB1 assessed as combination index at ED90 using 30:1 test compound to doxorubicin ratio after 48 hrs by MTT-based checkerboard microplate method; type: functional; summary of the method: as §1
ABCB1 (P-glycoprotein) [13] = target: T1, ABCB1 (P-glycoprotein) (Homo sapiens, UniProt P08183); experiment: Inhibition of human ABCB1 expressed in mouse L5178 cells assessed as increase in rhodamine-123 accumulation at 2 uM after 10 mins by flow cytometric analysis relative to control; type: cell-based; settings: mouse L5178 cells expressing human ABCB1, probe rhodamine-123
T1 sequence (P08183 whole entry): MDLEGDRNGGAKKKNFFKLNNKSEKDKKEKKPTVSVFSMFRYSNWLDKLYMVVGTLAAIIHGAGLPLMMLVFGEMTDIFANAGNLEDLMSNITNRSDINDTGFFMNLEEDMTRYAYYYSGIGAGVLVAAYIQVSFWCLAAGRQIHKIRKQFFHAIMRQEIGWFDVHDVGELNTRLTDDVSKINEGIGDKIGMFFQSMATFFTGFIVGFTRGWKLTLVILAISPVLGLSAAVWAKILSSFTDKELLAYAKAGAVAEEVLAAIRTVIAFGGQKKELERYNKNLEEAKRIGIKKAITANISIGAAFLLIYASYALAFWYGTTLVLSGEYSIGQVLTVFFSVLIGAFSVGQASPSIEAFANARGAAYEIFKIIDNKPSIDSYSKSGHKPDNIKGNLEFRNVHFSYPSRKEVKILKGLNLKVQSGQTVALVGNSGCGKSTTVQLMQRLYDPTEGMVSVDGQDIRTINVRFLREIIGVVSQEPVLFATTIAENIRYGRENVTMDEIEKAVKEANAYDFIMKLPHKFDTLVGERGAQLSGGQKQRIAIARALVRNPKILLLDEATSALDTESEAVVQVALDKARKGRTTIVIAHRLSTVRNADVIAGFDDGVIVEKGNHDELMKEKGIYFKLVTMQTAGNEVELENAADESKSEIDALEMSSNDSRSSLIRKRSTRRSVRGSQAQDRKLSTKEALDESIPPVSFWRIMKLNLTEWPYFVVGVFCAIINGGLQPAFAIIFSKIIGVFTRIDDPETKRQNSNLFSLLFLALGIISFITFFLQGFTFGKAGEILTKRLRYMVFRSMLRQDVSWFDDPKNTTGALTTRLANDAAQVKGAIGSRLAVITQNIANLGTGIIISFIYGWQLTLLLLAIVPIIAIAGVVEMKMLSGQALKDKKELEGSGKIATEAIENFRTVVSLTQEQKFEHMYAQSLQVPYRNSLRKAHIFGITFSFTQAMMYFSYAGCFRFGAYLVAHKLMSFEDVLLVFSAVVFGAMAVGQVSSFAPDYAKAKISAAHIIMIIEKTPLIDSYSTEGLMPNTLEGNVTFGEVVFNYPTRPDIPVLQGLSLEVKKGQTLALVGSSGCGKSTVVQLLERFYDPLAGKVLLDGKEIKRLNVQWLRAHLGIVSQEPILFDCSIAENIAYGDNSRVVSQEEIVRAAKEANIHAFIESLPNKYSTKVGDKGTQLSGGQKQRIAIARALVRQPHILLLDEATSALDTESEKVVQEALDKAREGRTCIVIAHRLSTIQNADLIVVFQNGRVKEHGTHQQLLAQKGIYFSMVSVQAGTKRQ
Summary of the method: (§3)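 Cells at 2 × 10^6/mL were preincubated 10 min with compound. Rhodamine 123 then added to 5.2 µM final, 20 min at 37 °C. Cells washed twice in PBS, resuspended and read by flow cytometry. Percent inhibition was scaled between MDR-cell accumulation (0%) and parental L5178 accumulation (100%). Controls: 100 nM tariquidar (positive) and 2% DMSO (negative).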

[14] = Synergistic cytotoxicity against mouse L5178 cells assessed as combination index at ED75 using 300:1 test compound to doxorubicin ratio after 48 hrs by MTT-based checkerboard microplate method; type: functional; summary of the method: as §1
[15] = Synergistic cytotoxicity against mouse L5178 cells expressing human ABCB1 assessed as combination index at ED75 using 30:1 test compound to doxorubicin ratio after 48 hrs by MTT-based checkerboard microplate method; type: functional; summary of the method: as §1
[16] = Synergistic cytotoxicity against mouse L5178 cells assessed as combination index at ED50 using 37.5:1 test compound to doxorubicin ratio after 48 hrs by MTT-based checkerboard microplate method; type: functional; summary of the method: as §1
[17] = Synergistic cytotoxicity against mouse L5178 cells expressing human ABCB1 assessed as combination index at ED90 using 7.5:1 test compound to doxorubicin ratio after 48 hrs by MTT-based checkerboard microplate method; type: functional; summary of the method: as §1
[18] = Synergistic cytotoxicity against mouse L5178 cells expressing human ABCB1 assessed as combination index at ED50 using 30:1 test compound to doxorubicin ratio after 48 hrs by MTT-based checkerboard microplate method; type: functional; summary of the method: as §1
[19] = Synergistic cytotoxicity against mouse L5178 cells assessed as combination index at ED75 using 600:1 test compound to doxorubicin ratio after 48 hrs by MTT-based checkerboard microplate method; type: functional; summary of the method: as §1
[20] = Synergistic cytotoxicity against mouse L5178 cells expressing human ABCB1 assessed as combination index at ED50 using 7.5:1 test compound to doxorubicin ratio after 48 hrs by MTT-based checkerboard microplate method; type: functional; summary of the method: as §1
[21] = Synergistic cytotoxicity against mouse L5178 cells assessed as combination index at ED90 using 75:1 test compound to doxorubicin ratio after 48 hrs by MTT-based checkerboard microplate method; type: functional; summary of the method: as §1
[22] = Synergistic cytotoxicity against mouse L5178 cells assessed as combination index at ED75 using 37.5:1 test compound to doxorubicin ratio after 48 hrs by MTT-based checkerboard microplate method; type: functional; summary of the method: as §1
[23] = Synergistic cytotoxicity against mouse L5178 cells assessed as combination index at ED75 using 150:1 test compound to doxorubicin ratio after 48 hrs by MTT-based checkerboard microplate method; type: functional; summary of the method: as §1
SiHa = experiment: Antiproliferative activity against human SiHa cells after 72 hrs by MTT assay; type: functional, cell-based; summary of the method: as §2
[24] = Synergistic cytotoxicity against mouse L5178 cells expressing human ABCB1 assessed as combination index at ED50 using 60:1 test compound to doxorubicin ratio after 48 hrs by MTT-based checkerboard microplate method; type: functional; summary of the method: as §1
ABCB1 (P-glycoprotein) [25] = target: T1, ABCB1 (P-glycoprotein); experiment: Inhibition of human ABCB1 expressed in mouse L5178 cells assessed as increase in rhodamine-123 accumulation at 20 uM after 10 mins by flow cytometric analysis relative to control; type: cell-based; settings: mouse L5178 cells expressing human ABCB1, probe rhodamine-123; summary of the method: as §3

In the case of `CCO/N=C1/C=C2C3=CC[C@H]([C@@]4(C)OC(C)(C)O[C@@H]4CCC(C)(C)O)[C@@]3(C)CC[C@@H]2[C@@]2(C)C[C@@H]3OC(C)(C)O[C@@H]3C[C@@H]12`, the CI [1] is reported as 0.36, the CI [2] is reported as 0.74 and the IC50 (MDA-MB-231) is reported as 26 µM. For the same molecule, the CI [3] was 0.6, the CI [4] was 0.59 and the CI [5] was 0.37. For the same molecule, the CI [6] was 0.25, the CI [7] was 0.14 and the CI [8] was 0.14. For the same molecule, the CI [9] was 0.49, the IC50 [10] was 53.2 µM and the CI [11] was 1. The CI [12] was 0.2, the inhibition at 10 min, 2 µM (ABCB1 (P-glycoprotein) [13]) was 56.4% and the CI [14] was 0.66. For the same molecule, the CI [15] was 0.2, the CI [16] was 0.72 and the CI [17] was 0.11. For the same molecule, the CI [18] was 0.22, the CI [19] was 1.1 and the CI [20] was 0.21. It also gave a CI [21] of 0.52, a CI [22] of 0.66 and a CI [23] of 0.48. For the same molecule, the IC50 (SiHa) was > 30 µM, the CI [24] was 0.36 and the inhibition at 10 min, 20 µM (ABCB1 (P-glycoprotein) [25]) was 108%.
